ChEMBL document CHEMBL3817747 (J Med Chem, 2016)

system: Influenza A virus; assay: Antiviral activity against oseltamivir-resistant Influenza A virus A/WSN/1933(H1N1) infected in MDCK cells assessed as protection against virus-induced cytopathic effect after 48 hrs by CellTiter 96 AQueous Non-Radioactive cell proliferation assay; assay type: functional, organism-based
Outline: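 Virus stock (100 TCID50, TCID50 set by serial dilution on MDCK and Reed–Müench) mixed 1:1 with inhibitor at varied concentrations, then used to infect MDCK cells (1 × 10^5 cells/mL) grown in DMEM with 10% FBS. Incubated 48 h, 37 °C, 5% CO2. CPE read by MTS-type reagent, 15 min, A490. EC50 from curve fit of % CPE vs concentration; mean ± SD of three experiments.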

`CCOP(=O)(O)C1=C[C@@H]([C@@H](NC(C)=O)C(CC)CC)[C@H](NC(=N)N)C1` and `CCCCCCOP(=O)(O)C1=C[C@@H]([C@@H](NC(C)=O)C(CC)CC)[C@H](NC(=N)N)C1` are within 1.5-fold of each other in EC50: 19.1 nM for the first, 18.5 nM for the second.

First: CCC(CC)[C@H](NC(C)=O)[C@@H]1[C@H](O)[C@@H](P(=O)(O)O)C[C@H]1NC(=N)N
Second: CCOP(=O)(O)[C@H]1C[C@@H](NC(=N)N)[C@H]([C@@H](NC(C)=O)C(CC)CC)[C@@H]1O
The EC50 of the first is 3.9-fold higher: 260 nM for the first, 66.5 nM for the second. The second is the more potent here.

First: CCC(CC)[C@H](NC(C)=O)[C@@H]1C[C@@H](P(=O)(O)O)C[C@H]1NC(=N)N
Second: CCOP(=O)(O)[C@@H]1C[C@@H]([C@@H](NC(C)=O)C(CC)CC)[C@H](NC(=N)N)C1
The EC50 of the first is 3.9-fold higher: 343 nM for the first, 88.7 nM for the second.

Going from `CCCCCCOP(=O)(O)[C@@H]1C[C@@H]([C@@H](NC(C)=O)C(CC)CC)[C@H](NC(=N)N)C1` to `CCCCCCOP(=O)(O)[C@H]1C[C@@H](NC(=N)N)[C@H]([C@@H](NC(C)=O)C(CC)CC)[C@@H]1O`, the EC50 falls from 43.2 nM to 18.6 nM (2.3-fold). The second is the more potent here.

Going from `CC(=O)N[C@H]1[C@H]([C@H](O)[C@H](O)CO)OC(C(=O)O)=C[C@@H]1NC(=N)N` [ZANAMIVIR] to `CCC(CC)O[C@@H]1C=C(C(=O)O)C[C@H](N)[C@H]1NC(C)=O` [OSELTAMIVIR CARBOXYLATE], the EC50 falls from 16.3 nM to 5.5 nM (3-fold).

Compared with `CCC(CC)[C@H](NC(C)=O)[C@@H]1C=C(P(=O)(O)O)C[C@H]1NC(=N)N`, `CCC(CC)[C@H](NC(C)=O)[C@@H]1[C@H](O)[C@@H](C(=O)O)C[C@H]1NC(=N)N` [PERAMIVIR ANHYDROUS] is 34-fold lower in EC50: 50.3 nM for the first, 1.5 nM for the second. The second is the more potent here.
